Data set [1] is described as follows: Toxic level of the compound. It counts as ADME. In outline: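 HeLa and Vero cells grown overnight to near confluency, then exposed to compound at 100 or 1000 μg/mL for 24-72 h in quadruplicate wells. Cells trypsinized, serially diluted and replated, then grown 3-5 days drug-free. Crystal violet-stained colonies counted. Survival expressed as relative plating efficiency versus untreated controls.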

Data set [2] relates to Human alphaherpesvirus 2. The experiment in a line: In vitro antiviral activity against Herpes simplex type 2 virus. It counts as functional. To be noted: read-out: ED50 (the source's name).
For data set [3], the system named is L1210. The experiment in a line: In vitro antitumor activity against L1210 leukemia cells. To be noted: Mus musculus, read-out: ID50 (the source's name). It counts as functional. An outline of the steps: (§1)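 L1210 or P388 cells kept in RPMI-1640 with 10% heat-inactivated fetal calf serum, seeded at 5×10^4 cells/mL in tubes. Grown with compound at 4-5 log doses for 48 h at 37 °C. Growth read by Coulter cell count as % of untreated control tubes. ID50 = dose giving 50% growth inhibition.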

Data set [4] concerns Measles morbillivirus. The experiment in a line: In vitro antiviral activity against measles virus. To be noted: read-out: ED50 (the source's name). It counts as functional.
The subject of data set [5] is P388. The experiment in a line: In vitro antitumor activity against P388 leukemia cells. It counts as functional. The settings on record: Mus musculus, read-out: ID50 (the source's name). In outline: as §1
The subject of data set [6] is Human respirovirus 3. The experiment in a line: In vitro antiviral activity against parainfluenza type (para 3) virus. It counts as functional. The settings on record: read-out: ED50 (the source's name).
In data set [7] the test system is Vaccinia virus. The experiment in a line: In vitro antiviral activity against Vaccinia virus. It counts as functional. The settings on record: Orthopoxvirus vaccinia; read-out: ED50 (the source's name).
A short description of data set [8]: Toxic level of the compound; None. It counts as ADME.
Data set [9] deals with L1210. The experiment in a line: In vitro antitumor activity against L1210 leukemia cells; b = Inactive at 10e-4 M. It counts as functional, cell-based. The settings on record: Mus musculus. An outline of the steps:
(§2)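 L1210 and P388 cells kept in RPMI-1640 with 10% heat-inactivated fetal calf serum. Seeded in tubes at 5×10^4 cells/mL and grown 48 h at 37 °C with compound at 4-5 log doses. Growth counted by Coulter counter and expressed as % of untreated control tubes. ID50 is the dose giving 50% growth inhibition.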

Data set [10] relates to P388. The experiment in a line: In vitro antitumor activity against P388 leukemia cells; b = Inactive at 10e-4 M. It counts as functional, cell-based. The settings on record: Mus musculus. In outline: as §2

pEC50, pIC50: −log10 of the molar value. Calls of active or inactive are those of the source. No cut-off for these calls is given here.

Turning to `OC[C@H]1OC(n2ncc3c([SeH])ncnc32)[C@H](O)[C@@H]1O` (stereo partly drawn), the Toxic level in data set [1] stood at 160 µM. For the same molecule, the pEC50 in [2] was 5.30; in [4], 5.92; in data set [6] it was less than 2.30; in data set [7], 5.02. For the same molecule, the pIC50 in data set [3] was 5.60; in data set [5], 5.57.
Regarding `Cc1nc(N)c2cnn(C3O[C@H](CO)[C@@H](O)[C@H]3O)c2n1` (stereo partly drawn), in [8], the Toxic level entry is “Not Active”. Further, the pEC50 in data set [2] was 4.46; in data set [4], 4.92; in [6], less than 2.30; in [7], 2.30. The ID50 entry in [9] and in [10] was “Inactive at 10^-4M” throughout.
For the molecule `Cc1nc2c(cnn2C2O[C@H](CO)[C@@H](O)[C@H]2O)c(=O)[nH]1` (stereo partly drawn), the Toxic level in data set [1] amounted to 5000 µM. For the same molecule, the pEC50 is 4.30 in data set [2], 4.92 in data set [4], less than 2.30 in [6] and 2.80 in [7]. Further, the ID50 entry in data set [9] and in [10] was “Inactive at 10^-4M” throughout.
Turning to `OC[C@H]1OC(n2nc(Br)c3c([SeH])ncnc32)[C@H](O)[C@@H]1O` (stereo partly drawn), the Toxic level in data set [1] turned out to be 50 µM. The pEC50 in [2] was 5.05; in data set [4], 5.89; in data set [6] it was less than 2.30; in [7], 5.30. Also, the pIC50 in data set [3] is 5.57; in data set [5], 5.64.
On to `OC[C@H]1OC(n2ncc3c(S)ncnc32)[C@H](O)[C@@H]1O` (stereo partly drawn), for which the Toxic level entry in [8] is on record as “Not Active”. Besides, the pEC50 was 3.80 in data set [2], 4.92 in data set [4] and less than 2.30 in data set [6]. Besides, the ID50 result in data set [9] and in data set [10] was “Inactive at 10^-4M” throughout.
In data set [1], `Cc1nc([SeH])c2cnn(C3O[C@H](CO)[C@@H](O)[C@H]3O)c2n1` (stereo partly drawn) returned a Toxic level of 500 µM. In addition, the pEC50 in data set [2] was 5.30; in data set [4] it was 5.89; in data set [6], 4.89; in [7] it was 4.80. The pIC50 in data set [3] and in data set [5] was 5.51 throughout.
On to `Cc1nc(S)c2cnn(C3O[C@H](CO)[C@@H](O)[C@H]3O)c2n1` (stereo partly drawn), for which, in data set [1], the Toxic level stood at 5000 µM. For the same molecule, the pEC50 is 3.49 in data set [2], 8.85 in data set [4], less than 2.30 in [6] and 2.92 in data set [7]. In addition, the ID50 result in [9] and in data set [10] was “Inactive at 10^-4M” throughout.

Source of the values: ChEMBL document CHEMBL1122696, “Synthesis and antiviral/antitumor activities of certain pyrazolo[3,4-d]pyrimidine-4(5H)-selone nucleosides and related compounds” (J Med Chem, 1984).
